Hck Nef HTS: inhibitors of Nef-activated human Hck kinase, primary screen, biochemical, Z-Lyte FRET, 384-well, Hck-YEEI | AID 463187, 2010 | Recombinant Hck-YEEI plus Nef, Z-Lyte FRET kinase assay | inhibition, % at 20 µM | 220,000 compounds, 0.68% hits;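 active = Hck-Nef kinase inhibition above about 50%, limit read from the data; inactive = inhibition below that limit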
Runt-SMMHC FRET: inhibitors of RUNX1 Runt–CBFb-SMMHC binding, primary screen, biochemical, FRET, Cerulean-Runt, Venus-CBFb-SMMHC, uHTS; Runt-related transcription factor 1 (Homo sapiens) + Core-binding factor subunit beta …; Cerulean-Runt/Venus-CBFb-SMMHC FRET ratio 530/480, 1 h; inhibition, % at 20 µM; 220,000 compounds, 0.74% hits;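 active = mean inhibition across duplicate retests at 20 µM reaching about 50%, limit read from the data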;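 also: inhibitors lower the FRET ratio by blocking Runt binding to CBFb-SMMHC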
Target sequence (Q01196 whole entry, looked up): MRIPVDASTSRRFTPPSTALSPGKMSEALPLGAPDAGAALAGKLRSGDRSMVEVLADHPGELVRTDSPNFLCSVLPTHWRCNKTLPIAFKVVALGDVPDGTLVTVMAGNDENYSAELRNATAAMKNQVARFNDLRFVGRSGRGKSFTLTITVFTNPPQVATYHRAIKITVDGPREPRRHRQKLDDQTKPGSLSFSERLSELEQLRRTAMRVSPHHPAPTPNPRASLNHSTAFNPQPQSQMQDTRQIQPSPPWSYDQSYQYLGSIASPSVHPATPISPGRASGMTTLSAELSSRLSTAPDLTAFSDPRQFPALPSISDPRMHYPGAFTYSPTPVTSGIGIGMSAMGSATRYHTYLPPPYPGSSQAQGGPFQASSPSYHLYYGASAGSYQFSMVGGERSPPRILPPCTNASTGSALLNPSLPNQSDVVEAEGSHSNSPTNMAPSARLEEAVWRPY
Target sequence (Q13951 whole entry, looked up): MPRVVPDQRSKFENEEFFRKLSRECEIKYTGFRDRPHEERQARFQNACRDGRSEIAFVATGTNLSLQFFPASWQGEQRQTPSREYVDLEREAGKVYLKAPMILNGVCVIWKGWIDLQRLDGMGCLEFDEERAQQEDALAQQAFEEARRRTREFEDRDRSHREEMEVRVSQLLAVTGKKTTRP
RanGTP-Impb inh: inhibitors of RanGTP-importin-beta interaction, primary screen, biochemical, FRET, CFP-Ran, YFP-importin-beta, homogeneous; inhibition, % (test concentration not listed); Ran GTPase (GTP-bound) - importin-beta complex; AID 2216, 2009; 300,000 compounds, 1.1% hits; cell-free CFP-Ran/YFP-importin-beta FRET ratio;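 active = more than half of the replicate wells show a fall in the fluorescence ratio signal beyond about 16%, limit read from the data, passing the limit was not always enough; inconclusive = exactly half of the replicate wells pass the set limit; inactive = fewer than half of replicates pass the limit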
Runt-CBFb FRET: inhibitors of RUNX1 Runt–CBFb binding, primary screen, biochemical, FRET, Cerulean-Runt, Venus-CBFb, uHTS; Runt-related transcription factor 1 (Homo sapiens) + Core-binding factor subunit beta …; Cerulean-Runt/Venus-CBFb FRET ratio 530/480, 1 h; inhibition, % at 20 µM; 220,000 compounds, 0.46% hits; AID 1496, 2009;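 active = inhibition over about 50% at 20 µM in the single-dose screen, limit read from the data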
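Assay system: Cerulean-Runt domain fusion protein, energy donor; Signal: fluorescence energy transfer, 422 nm excitation, 530/480 nm emission; Timing: 1 h compound exposure, room temperature; Control set: unlabeled CBFb; Medium: Tris buffer pH 7.5 with salts and BSA; Compound: single test concentration of 20 µM, 1% DMSO final; Probe or stimulus: Venus-CBFb 100 nM.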
Hits are given with their value; i = inactive; ? = inconclusive; nt = no result shown. The list is not random: actives were taken first. Their share in the collection is about 1.8%.

SMILES | Hck Nef HTS | Runt-SMMHC FRET | RanGTP-Impb inh | Runt-CBFb FRET
c1ccc(C2=NN(c3ccccc3)CC2)cc1 | i | i | ? | i
O=C(/C=C/c1c[nH]c2ccccc12)c1ccccc1 | i | i | 55 | i
CCCCN1C(=O)/C(=C2/Sc3ccc(OC)cc3N2CC)SC1=S | nt | nt | 23.3 | nt
COc1ccc2[nH]cc(/C=C/C(=O)c3ccccc3)c2c1 | i | i | 25 | i
O=C(NC(C(=O)N/N=C/c1c2ccccc2cc2ccccc12)c1n[nH]c(=O)c2ccccc12)c1ccccc1 (stereo unspecified) | i | i | 97 | i
Cc1nn(-c2ccccc2)c2c1P(=O)(O)/C(=C1\N(C)c3ccccc3C1(C)C)C=N2 | i | i | 29 | i
COc1ccc(OC)c(C2C(C#N)=C(N)Oc3cc(N)ccc32)c1 (stereo unspecified) | i | i | 47 | i
Cc1cccn2c(=O)c3cc(C(=O)NCc4ccco4)c(=N)n(C(C)C)c3nc12 | 71.6 | 59.8 | 154.3 | i
N#C[C@H]1[C@H](c2ccccc2)[C@](C#N)(C(=O)c2ccccc2)[C@@H]2C=Cc3ccccc3N21 | i | i | 47 | i
CCCCn1c(=NC(=O)c2cccnc2)c(C(=O)OCC)cc2c(=O)n3ccccc3nc21 | i | 62.0 | 82.0 | 93.1
C=CCn1c(NC(=O)c2ccccc2Cl)c(C#N)c2nc3ccccc3nc21 | i | 86 | 124 | i
O=C(c1ccc2nc(-c3ccco3)c(-c3ccco3)nc2c1)N1CCN(c2ccccc2)CC1 | i | i | 23 | i
Cc1ccc(NS(=O)(=O)c2c(C(=O)N3CCCCCC3)c(C)n(C)c2C)cc1C | nt | nt | i | nt
N#Cc1c(Cl)nc(SCc2ccccc2)nc1-c1ccccc1 | i | i | nt | 113
Cc1ccc(N2NC(=O)/C(=C/c3ccc(-c4ccc(Cl)c(C(=O)O)c4)o3)C2=O)cc1 | i | i | i | i
CN(C(=O)COC(=O)c1cc(S(=O)(=O)N2CCOCC2)c(Cl)cc1Cl)C1CCS(=O)(=O)C1 (stereo unspecified) | i | i | i | i
CON1C(=O)C(=O)N(OC)C(C)(C)C1(C)C | i | i | i | i
Cc1ccccc1Cn1ccc(NC(=O)c2cc3nc(-c4ccco4)cc(C(F)(F)F)n3n2)n1 | i | i | 54 | i
COC(=O)c1ccc(C(=O)OC)c(NC(=S)N2CCCC2)c1 | nt | nt | i | nt
CCOC(=O)CN1C(=O)S/C(=C\c2ccc(-c3ccc(C(=O)O)c(Cl)c3)o2)C1=O | nt | nt | 23 | nt
O=C(O)CCC(=O)Nc1ccc(Br)c(Cl)c1 | i | i | i | 100
CCOCCCn1c(=NC(=O)c2cccnc2)c(C(=O)OCC)cc2c(=O)n3ccccc3nc21 | i | i | 118.6 | 65.1
CCOc1ccc(CCNC(=O)COC(=O)C2CC2)cc1OCC | nt | nt | i | nt
CCn1nnnc1SCC(=O)c1cccc(OC)c1 | i | i | i | i
N#CC(C(=O)NC1CCCCC1)c1nc2ccccc2nc1N1CCOCC1 (stereo unspecified) | nt | i | nt | i
SMILES | Hck Nef HTS | Runt-SMMHC FRET | RanGTP-Impb inh | Runt-CBFb FRET
CCOC(=O)C1=C(C)NC2=C(C(=O)CCC2)C1c1cc(OC)ccc1OC (stereo unspecified) | i | i | i | i
CCOC(=O)/C(C#N)=C1/C=C(C)NC(c2ccccc2O)=N1 | i | 61 | i | i
O=C(CCNS(=O)(=O)c1cccc2nsnc12)NC1CCCc2ccccc21 (stereo unspecified) | i | i | i | i
CCOC(=O)C1(Cc2cccc(OC)c2)CCN(Cc2cccc3cnccc23)CC1 | i | i | 86 | i
O=c1[nH]c(=O)c2nc(-c3ccc(Cl)cc3)cnc2[nH]1 | i | nt | 94 | i
COCCN=c1scc(C)n1/N=C/C1CC2C=CC1C2 (stereo unspecified) | i | i | i | i
CC(=O)c1cccc(NC(=O)N2CCC(NC(=O)C3CCCCC3)CC2)c1 | nt | nt | i | nt
CCCC1OC23CCCCC2C(C#N)(C(=N)O3)C1(C#N)C#N (stereo unspecified) | i | i | 33.3 | i
CC1C(=O)N2CCCc3cc(NC(=O)CC(C)(C)C)cc1c32 (stereo unspecified) | nt | nt | i | nt
COC1CCCN(Cc2c(C(=O)N3CCN(C4CCCCC4)CC3)nc3ccccn23)C1 (stereo unspecified) | nt | nt | 103.8 | nt
CCCN(Cc1nnc(-c2ccccc2Cl)o1)C(=O)c1cc(S(=O)(=O)N2CCOCC2)ccc1F | nt | nt | i | nt
Cc1c(C(=O)NCCSCc2cccc(C(F)(F)F)c2)cnn1-c1ccc(F)cc1 | i | i | i | i
CN(C)C1(CN=Cc2cc(Cl)cc([N+](=O)[O-])c2O)CCCCC1 | nt | nt | i | nt
Cc1ccc2oc(=O)cc(CN3CC(C)OC(C)C3)c2c1 (stereo unspecified) | nt | nt | i | nt
CCOc1ccc(N(CC(=O)Nc2ccc(C)cc2)S(=O)(=O)c2c(C)[nH]c(=O)[nH]c2=O)cc1 | i | i | i | i
COC(=O)c1ccc(C2C(C#N)=C(N)Oc3cc(O)ccc32)cc1 (stereo unspecified) | nt | nt | i | nt
CCOc1ccc(-c2nc3c(s2)CCc2onc(-c4ccc(OC)cc4)c2-3)cc1 | nt | nt | i | nt
Nc1c2c(nc3ccc(Br)cc13)N(c1ccccc1)CC2 | i | i | nt | i
N#CC1=C(N)C(C#N)(C#N)C(c2cccnc2)C2CN(C(=O)OCc3ccccc3)CC=C12 (stereo unspecified) | i | i | i | i
CN1/C(=C\C(=O)c2cccs2)C(C)(C)c2ccccc21 | i | 86 | 18 | i
Cc1ccc(-c2noc(CN3CCC(C(N)=O)CC3)n2)cc1 | i | i | i | i
O=C(OCC(=O)N1CCN(c2ccccc2)CC1)c1cc(Cl)ccc1[N+](=O)[O-] | nt | nt | i | nt
CCSc1nnc(NC(=O)CSc2nccn2-c2cc(C)cc(C)c2)s1 | i | i | 26 | i
N=c1c(C(=O)NCc2ccc(F)cc2)cc2c(=O)n3ccccc3nc2n1Cc1ccco1 | i | nt | i | 69.4
COc1ccc(NC2=C(C(C)=O)C(c3ccc(OC)c(OC)c3)C(C(C)=O)C(C)(O)C2)cc1 (stereo unspecified) | i | i | 164 | i
SMILES | Hck Nef HTS | Runt-SMMHC FRET | RanGTP-Impb inh | Runt-CBFb FRET
O=C(Nc1ccc(N2CCOCC2)cc1)Nc1ccc2nc(-c3ccco3)c(-c3ccco3)nc2c1 | i | i | 26 | i
O=C(NN=C(Cc1ccccc1)Cc1ccccc1)C1CC1 | i | i | 34.3 | i
COc1ccc(/C=C2\SC(=O)N(CC(=O)NN3CCN(C)CC3)C2=O)cc1OC | i | i | i | i
Cc1ccc2nc3c(cc(C(=O)NCC4CCCO4)c(=N)n3CC3CCCO3)c(=O)n2c1 (stereo unspecified) | nt | nt | 175 | nt
COc1ccc(S(=O)(=O)Cc2ccc(C(=O)NCc3ccco3)o2)cc1 | i | i | i | i
COc1ccc(OC)c(NC(=O)C2CCN(C(=O)c3cccs3)CC2)c1 | i | i | i | 65.5
CN1CCN(C(=S)c2ccc(N(C)C)cc2)CC1 | i | i | i | i
Cc1ccc(CNC(=O)c2cc3c(=O)n4ccccc4nc3n(CC3CCCO3)c2=N)cc1 (stereo unspecified) | i | 63 | i | i
Cc1cccn2c(=O)c3cc(C(=O)NC4CCCC4)c(=N)n(C4CCCC4)c3nc12 | 65.6 | 62.6 | 180.0 | i
CN(Cc1ccccc1)C(=O)COc1cc(Cl)ccc1Cl | nt | nt | i | nt
